Calls of active or inactive are those of the source.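 How the source made its calls, unless noted: active means current rise at least 3 SD above the untreated control mean in each of two repeat wells; inactive means the rest.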
Legend:
[1] = thallium flux activation in parental CHO cells, counter-screen for KCNQ1 potentiator project (AID 493006;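 active means duplicate-averaged activation above buffer control mean plus 5 SD of those controls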); conditions: parental CHO-K1 cells, FluxOR thallium flux, at 10 µM; hits give high values
Procedure, shortened: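 Material: untransfected host CHO-K1 cells with FluxOR thallium dye. Timing: overnight 37 °C plating, 90 min RT dye, 20 min compound. Detection: kinetic FluxOR fluorescence, 10 s baseline, 110 s after stimulus. Read-out basis: max-minus-min fluorescence over baseline, percent of buffer-to-R-L3 span. Replicates: duplicate wells per compound, percent values averaged.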

[2] = target: Potassium voltage-gated channel subfamily KQT member 1 (Homo sapiens) (UniProt P51787); experiment: KCNQ1 potassium channel potentiators, confirmation, FluxOR thallium flux, CHO cells, duplicates (AID 493007;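 active means potentiation averaged over duplicate wells exceeding buffer-only control mean by more than 3 SD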;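 on outcome: cells depolarized by a potassium plus thallium sulfate stimulus after compound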); conditions: KCNQ1 cell line, FluxOR thallium flux fluorescence, at 10 µM; hits give high values, % of reference activator effect, buffer zero
Chain of Potassium voltage-gated channel subfamily KQT member 1 (Homo sapiens) (P51787 whole entry, looked up): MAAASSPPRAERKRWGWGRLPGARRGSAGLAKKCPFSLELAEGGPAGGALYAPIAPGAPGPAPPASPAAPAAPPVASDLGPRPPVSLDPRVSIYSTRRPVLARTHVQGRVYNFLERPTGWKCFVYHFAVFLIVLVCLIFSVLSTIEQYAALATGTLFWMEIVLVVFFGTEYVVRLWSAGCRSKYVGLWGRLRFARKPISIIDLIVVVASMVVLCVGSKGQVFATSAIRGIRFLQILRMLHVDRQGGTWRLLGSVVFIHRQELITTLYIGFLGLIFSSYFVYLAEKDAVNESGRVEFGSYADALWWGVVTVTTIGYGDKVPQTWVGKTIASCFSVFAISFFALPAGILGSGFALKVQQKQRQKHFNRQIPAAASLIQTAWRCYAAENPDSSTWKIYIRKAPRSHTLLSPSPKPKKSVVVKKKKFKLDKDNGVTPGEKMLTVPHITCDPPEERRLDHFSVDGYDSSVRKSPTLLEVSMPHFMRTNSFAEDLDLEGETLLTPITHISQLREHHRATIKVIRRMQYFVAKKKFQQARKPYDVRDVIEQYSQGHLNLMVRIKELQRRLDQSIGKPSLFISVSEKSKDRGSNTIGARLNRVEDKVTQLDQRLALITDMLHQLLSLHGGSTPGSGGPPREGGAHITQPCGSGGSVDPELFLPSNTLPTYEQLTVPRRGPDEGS
Procedure, shortened: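 Test system – KCNQ1-expressing CHO cell line · Incubation – FluxOR dye loading 90 min, compound exposure 20 min, room temperature · Detection – FluxOR Tl+ flux fluorescence, 10 s baseline plus 110 s recording · Controls – buffer-only wells as 0% and R-L3 activator as 100%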

[3] = target: Potassium voltage-gated channel subfamily KQT member 2 (Rattus norvegicus) (UniProt O88943); experiment: rat KCNQ2 channel potentiation, selectivity assay for KCNQ1 potentiator project, KCNQ2-CHO-K1 cells (AID 493009;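 active means mean duplicate potentiation above the buffer control mean plus 5 SD of buffer wells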;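 further: assay conditions were tuned for KCNQ1 rather than KCNQ2 modulators; signal is max minus min fluorescence divided by baseline after thallium stimulus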); conditions: FluxOR thallium flux fluorescence, at 10 µM; hits give high values, scaled: buffer 0, activator control 100
Chain of Potassium voltage-gated channel subfamily KQT member 2 (Rattus norvegicus) (O88943 whole entry, looked up): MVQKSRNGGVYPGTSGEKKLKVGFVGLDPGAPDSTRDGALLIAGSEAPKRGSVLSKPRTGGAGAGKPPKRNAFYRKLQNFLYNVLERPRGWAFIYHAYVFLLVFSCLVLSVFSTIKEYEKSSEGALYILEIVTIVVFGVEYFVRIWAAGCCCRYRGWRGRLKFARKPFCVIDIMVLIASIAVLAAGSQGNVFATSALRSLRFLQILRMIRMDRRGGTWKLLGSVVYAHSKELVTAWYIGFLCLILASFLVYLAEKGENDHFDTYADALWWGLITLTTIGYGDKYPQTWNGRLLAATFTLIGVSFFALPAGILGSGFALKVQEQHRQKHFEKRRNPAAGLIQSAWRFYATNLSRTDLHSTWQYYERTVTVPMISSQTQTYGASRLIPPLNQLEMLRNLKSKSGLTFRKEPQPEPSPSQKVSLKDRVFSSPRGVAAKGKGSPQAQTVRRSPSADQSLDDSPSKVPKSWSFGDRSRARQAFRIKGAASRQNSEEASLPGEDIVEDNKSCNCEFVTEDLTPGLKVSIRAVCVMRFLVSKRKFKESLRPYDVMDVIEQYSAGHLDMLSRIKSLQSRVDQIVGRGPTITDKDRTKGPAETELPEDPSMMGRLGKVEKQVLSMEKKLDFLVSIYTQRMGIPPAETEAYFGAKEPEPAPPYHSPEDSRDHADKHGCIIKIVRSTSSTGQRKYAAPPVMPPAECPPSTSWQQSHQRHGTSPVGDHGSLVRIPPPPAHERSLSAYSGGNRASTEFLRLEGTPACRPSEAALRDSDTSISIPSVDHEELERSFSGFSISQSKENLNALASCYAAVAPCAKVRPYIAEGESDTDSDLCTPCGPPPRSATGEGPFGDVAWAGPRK

[4] = target: Potassium voltage-gated channel subfamily KQT member 1 (Homo sapiens) (UniProt P51787); experiment: KCNQ1 channel current potentiators, confirmation, orthogonal assay for KCNQ1 potentiator project, IonWorks patch clamp, KCNQ1-CHO cells (AID 493184); conditions: automated patch clamp current, at 10 µM; hits give high values
Procedure, shortened: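 Read-out: Percent current increase versus pre-compound level | Assay system: CHO cells carrying KCNQ1 | Measured by: Automated perforated-patch electrophysiology | Medium: External bath solution at pH 7.4 | Dosing: One dose, 10 µM final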

[5] = target: Potassium voltage-gated channel subfamily E member 1 (Homo sapiens) + Potassium voltage-gated channel subfamily KQT member 1 (Homo sapiens) (UniProt P15382+P51787); experiment: KCNQ1/KCNE1 complex potentiators, confirmation, selectivity assay for KCNQ1 potentiator project, thallium flux, CHO-K1 KCNQ1/E1 cells (AID 493186;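 active means mean duplicate activation above the buffer control mean plus 5 SD of those controls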); conditions: FluxOR thallium flux, at 10 µM; hits give high values
Chain of Potassium voltage-gated channel subfamily E member 1 (Homo sapiens) + Potassium voltage-gated channel subfamily KQT member 1 (Homo sapiens) (P51787 whole entry, looked up): as the sequence (P51787 whole entry, looked up) above
Procedure, shortened: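 Test system: CHO-K1 cells with KCNQ1/E1; dosing: one test concentration; signal: FluxOR Tl+ flux fluorescence, kinetic read; incubation: 90-min dye loading then 20-min compound exposure, both at room temperature; read-out basis: percent of R-L3 effect over buffer; replication: duplicate wells per compound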

Row | SMILES | outcome [1] | outcome [2] | outcome [3] | outcome [4] | outcome [5] | potentiation [2] | potentiation [3]
1 | CC(NC(=O)c1ccco1)C(=O)N(C)Cc1ccc(C(F)(F)F)cc1 (stereo not given) | inactive | inactive | inactive | inactive | inactive | – | –
2 | CCOC(=O)c1ccc(N2C(=O)C3ON(c4ccccc4)C(c4ccco4)C3C2=O)cc1 (stereo not given) | inactive | inactive | inactive | inactive | inactive | – | –
3 | CCOC(=O)c1c(C)[nH]sc1=S | inactive | – | inactive | inactive | inactive | 18% (active) | –
4 | Cc1ccc(O)c(NC(=S)NC(=O)COc2ccc(Br)cc2)c1 | inactive | inactive | inactive | inactive | inactive | – | –
5 | COc1ccc(Cn2c(=O)c3[nH]cnc3n(-c3ccccc3C)c2=O)cc1 | inactive | inactive | inactive | inactive | inactive | – | –
6 | Cn1ccnc1C(=O)c1cccc([N+](=O)[O-])c1 | inactive | – | inactive | inactive | inactive | 18.5% (active) | –
7 | Cc1sc2ncnc(N3CCN(Cc4ccccc4)CC3)c2c1-c1ccccc1 | inactive | – | inactive | inactive | inactive | 184% (active) | –
8 | Cc1ccc(-n2c(C)cc(/C=N/NC(=O)c3ccncc3)c2C)cc1C | inactive | – | inactive | inactive | inactive | 30% (active) | –
9 | CCOC(=O)N1CCN(C(=S)NC(=O)c2ccc(Br)cc2)CC1 | inactive | inactive | inactive | inactive | inactive | – | –
10 | Cc1nc2c3cc(F)ccc3n(CCN3CCCCC3)c2s1 | inactive | – | inactive | inactive | inactive | 35% (active) | –
11 | O=C(O)/C=C/C(=O)c1ccc2c(c1)CCc1ccccc1-2 | inactive | inactive | inactive | inactive | inactive | – | –
12 | CCOC(=O)C1CCN(S(=O)(=O)c2ccc3c4c2CC(=O)N4CC(C)S3)CC1 (stereo not given) | inactive | inactive | inactive | inactive | inactive | – | –
13 | COc1ccc(NC(=O)CN2CCN(C3c4ccccc4-c4ccccc43)CC2)cc1 | inactive | inactive | inactive | inactive | inactive | – | –
14 | CN(CC(=O)NCc1ccccc1Cl)CC(=O)Nc1cccc(F)c1 | inactive | inactive | inactive | inactive | inactive | – | –
15 | COc1ccc(C(=O)/C=C/C(=O)N(CC(=O)NC2CCCCC2)Cc2ccccc2)c(O)c1 | inactive | – | inactive | inactive | inactive | 25% (active) | –
16 | CCn1c(SCC(=O)c2cccs2)nnc1-c1cccs1 | inactive | inactive | inactive | inactive | inactive | – | –
17 | COC(=O)CSc1nc(NC(C)C)nc(N(C)C)n1 | inactive | inactive | inactive | inactive | inactive | – | –
18 | COc1cc(/C=N/Nc2nc(N3CCCC3)nc(N3CCCC3)n2)ccc1OCc1ccccc1F | inactive | inactive | inactive | inactive | inactive | – | –
19 | O=C(Nc1ccccc1Br)c1ccccc1-c1ccccc1 | inactive | – | inactive | inactive | inactive | 29.5% (active) | –
20 | C=CCSc1nc2c(c(=O)[nH]1)C(C(C)C)C(C#N)=C(N)O2 (stereo not given) | inactive | inactive | inactive | inactive | inactive | – | –

Row | SMILES | outcome [1] | outcome [2] | outcome [3] | outcome [4] | outcome [5] | potentiation [2] | potentiation [3]
21 | COc1ccc(C(=O)N=C2CCC(C#N)=C3c4cc(OC)c(OC)cc4CCN23)cc1 | inactive | – | inactive | inactive | inactive | 34.5% (active) | –
22 | CCN1CCN(C(c2ccccn2)c2c(NC(=O)c3ccccc3)sc(C)c2C)CC1 (stereo not given) | inactive | inactive | inactive | inactive | inactive | – | –
23 | COc1ccc(NC(=S)NCCC(c2ccccc2)c2ccccc2)c(OC)c1 | inactive | – | inactive | inactive | inactive | 72.5% (active) | –
24 | S=c1nc[nH]c2c1[nH]c1ccc(Cl)cc12 | inactive | inactive | inactive | inactive | inactive | – | –
25 | CCc1cc(=O)oc2cc(OC(C)C(=O)NCC(O)c3ccccc3)c(Cl)cc12 (stereo not given) | inactive | inactive | inactive | inactive | inactive | – | –
26 | CNCC/C=C1/c2ccccc2CSc2ccccc21 | inactive | inactive | inactive | inactive | inactive | – | –
27 | O=C(O)c1ccc([N+](=O)[O-])c(CS(=O)(=O)c2ccccc2)c1 | inactive | inactive | inactive | inactive | inactive | – | –
28 | COc1ccc(Cl)cc1C(=O)NNC(=S)NC(=O)c1cc(-c2ccccc2)nc2ccccc12 | inactive | inactive | inactive | inactive | inactive | – | –
29 | CC(C)CCn1c(SCC(=O)NC2CC2)nc2cc(Cl)ccc2c1=O | inactive | inactive | inactive | inactive | inactive | – | –
30 | CCCCc1ccc(-c2csc(/C(C#N)=C/c3ccco3)n2)cc1 | inactive | – | inactive | inactive | inactive | 132% (active) | –
31 | CCOC(=O)N1CCN(C(=S)NC(=O)c2ccc(F)c(F)c2)CC1 | inactive | inactive | inactive | inactive | inactive | – | –
32 | CCOC(=O)c1cnn(-c2nc(SC)nc3sc4c(c23)CCCC4)c1N | inactive | – | – | inactive | inactive | 29.5% (active) | 142% (active)
33 | O=c1cc2c(nn1Cc1c(Cl)cccc1Cl)-c1ccccc1CC2 | inactive | – | inactive | inactive | inactive | 24% (active) | –
34 | CCc1ccc(NC(=S)NC2CC3CCCC(C2)N3Cc2cccs2)cc1 (stereo not given) | inactive | inactive | inactive | inactive | inactive | – | –
35 | C=CS(=O)(=O)c1sc(Cl)c(N2CCOCC2)c1[N+](=O)[O-] | inactive | – | inactive | inactive | inactive | 19% (active) | –
36 | CC(c1ccccc1)c1nnc(N)s1 (stereo not given) | inactive | inactive | inactive | inactive | inactive | – | –
37 | COc1ccc(CNC(=O)CSc2nc3ccc(OC)cc3[nH]2)cc1 | inactive | inactive | inactive | inactive | inactive | – | –
38 | CCOC(=O)c1cccc(NC(=O)CCc2nnc3ccc(N4CCCCC4)nn23)c1 | inactive | inactive | inactive | inactive | inactive | – | –
39 | Cc1cccc(NC(=S)c2nc3ccccc3s2)c1 | inactive | – | – | inactive | inactive | 146% (active) | 219% (active)
40 | CC1CN(c2nc3ccccc3nc2C(C#N)C(=O)NCc2ccc3c(c2)OCO3)CC(C)O1 (stereo not given) | inactive | – | inactive | inactive | inactive | 26% (active) | –

Row | SMILES | outcome [1] | outcome [2] | outcome [3] | outcome [4] | outcome [5] | potentiation [2] | potentiation [3]
41 | Cc1cccc(OCc2n[nH]c(=S)n2C2CCCCC2)c1 | inactive | inactive | inactive | inactive | inactive | – | –
42 | COc1cccc(-c2nc(=S)c3c(o2)CCCC3)c1 | inactive | inactive | inactive | inactive | inactive | – | –
43 | O=C1C(=O)N(CCCc2ccccc2)c2ccccc21 | inactive | inactive | inactive | inactive | inactive | – | –
44 | O=C(NC1CCCC1)C(c1cccnc1)N(C(=O)c1csnn1)c1ccccc1 (stereo not given) | inactive | – | inactive | inactive | inactive | 27% (active) | –
45 | NS(=O)(=O)c1ccc(Sc2ccc3c(c2)CCC3)nc1 | inactive | – | inactive | inactive | inactive | 22.5% (active) | –
46 | Cn1cc(C(=O)N/N=C/c2ccc([N+](=O)[O-])cc2)c2ccccc21 | inactive | inactive | inactive | inactive | inactive | – | –
47 | CCOC(=O)COc1cc(-n2c(=S)[nH]c3cc(OC)c(OC)cc3c2=O)c(Cl)cc1Cl | inactive | – | inactive | inactive | inactive | 31.5% (active) | –
48 | S=C1N(c2ccccc2)C(c2ccccc2)N2CCCN12 (stereo not given) | inactive | inactive | inactive | inactive | inactive | – | –
49 | C=CCNC(=S)NNC(=O)COc1c(Cl)cc(Cl)cc1Cl | inactive | inactive | inactive | inactive | inactive | – | –
50 | Cc1cccc(/N=C/c2sc3ccccc3c2O)n1 | inactive | inactive | inactive | inactive | inactive | – | –
51 | O=c1c2cc(F)ccc2[nH]c(=S)n1Cc1ccc(F)cc1 | inactive | inactive | inactive | inactive | inactive | – | –
52 | O=C(CSc1nnc(-c2ccco2)o1)Nc1cccc([N+](=O)[O-])c1 | inactive | inactive | inactive | inactive | inactive | – | –
53 | O=c1c2ccccc2oc2cc(NCCCN3CCOCC3)ccc12 | inactive | – | inactive | inactive | inactive | 29.5% (active) | –
54 | CC(=O)Nc1ccc(/C=N/NC(=O)c2cccc(S(=O)(=O)N3CCOCC3)c2)cc1 | inactive | inactive | inactive | inactive | inactive | – | –
55 | Cc1ccc(NC(=O)Nc2ccc3c(c2)CCC3)cc1 | inactive | inactive | inactive | inactive | inactive | – | –
56 | Cc1ccc(NC2=C(Cl)C(=O)OC2OC(=O)c2ccc(C)cc2)cc1 (stereo not given) | inactive | inactive | inactive | inactive | inactive | – | –
57 | Nc1nc(CCl)nc(Nc2ccc3ccccc3c2)n1 | inactive | inactive | inactive | inactive | inactive | – | –
58 | Cc1ccc(C(=O)C2=C(O)C(=O)N(CCCN3CCOCC3)C23C(=O)N(C)c2ccccc23)o1 (stereo not given) | inactive | inactive | inactive | inactive | inactive | – | –
59 | COc1ccc(C2(C)CC(C)(C)Nc3ccccc32)cc1 (stereo not given) | inactive | – | inactive | inactive | inactive | 68.5% (active) | –
60 | COc1cc(/C=C2\C(=O)N(CCC#N)N=C2C)c(Br)cc1OC(C)C | inactive | inactive | inactive | inactive | inactive | – | –
